Results from ChEMBL document CHEMBL4402518, “Identification of Novel Medulloblastoma Cell-Targeting Peptides for Use in Selective Chemotherapy Drug Delivery” (J Med Chem, 2020).
pIC50: −log10 of the molar value. Each block holds one compound with its values, some of them ahead of it. Calls of active or inactive are those of the source. No cut-off for these calls is given here. Peptide text beside a SMILES is read from it. * marks the point of attachment. Glutaryl(5-(14-O-Dox)) = COc1cccc2c1C(=O)c1c(O)c3c(c(O)c1C2=O)C[C@@](O)(C(=O)COC(=O)CCCC(=O)*)C[C@@H]3O[C@H]1C[C@H](N)[C@H](O)[C@H](C)O1

Assays:
[1] = Stability in human serum incubated for up to 4 hrs by LC-MS/MS analysis; assay type: ADME, cell-free
[2] = Drug uptake in human DaOY cells assessed as drug internalization at 0.25 uM measured after 15 to 60 mins by confocal microscopy; assay type: ADME, cell-based
[3] = Ratio of IC50 of compound to IC50 of doxorubicin for cytotoxicity against human NHA cells assessed as reduction in cell viability incubated for 72 hrs by AlamarBlue cell viability assay; assay type: cell-based; conditions: read-out: Ratio IC50
[4] = Cytotoxicity against human NHA cells assessed as reduction in cell viability incubated for 72 hrs by AlamarBlue cell viability assay; assay type: cell-based
Outline: (§1)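 Cells treated at increasing concentrations, with viability read 72 hours post-treatment by alamar blue assay. Data are mean ± S.E.M. from 3 independent experiments.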

[5] = Drug uptake in human DaOY cells assessed as secondary lifetime at 0.25 uM measured after 3 hrs by fluorescence live imaging microscopy analysis; assay type: ADME, cell-based
MRC5 [6] = test: Cytotoxicity against human MRC5 cells assessed as reduction in cell viability incubated for 72 hrs by AlamarBlue cell viability assay; assay type: cell-based; conditions: MRC5, 72 h; outline: as §1
Daoy [7] = test: Cytotoxicity against human DaOY cells assessed as reduction in cell viability incubated for 72 hrs by AlamarBlue cell viability assay; assay type: functional, cell-based; outline: as §1
[8] = Drug uptake in human DaOY cells assessed as drug internalization at 0.25 uM measured after 3 hrs by flow cytometry; assay type: ADME, cell-based
[9] = Selectivity index, ratio of IC50 for human MRC5 cells to IC50 for human DaOY cells incubated for 72 hrs by AlamarBlue cell viability assay
[10] = Drug uptake in human DaOY cells assessed as drug localization by measuring punctuate pattern of expression throughout cell cytoplasm, perinuclear and nuclear region at 0.25 uM measured after 15 to 30 mins by confocal microscopy; assay type: ADME, cell-based
[11] = Selectivity index, ratio of IC50 for human NHA cells to IC50 for human DaOY cells incubated for 72 hrs by AlamarBlue cell viability assay
[12] = Drug uptake in human DaOY cells assessed as drug internalization at 0.25 uM pretreated with actin polymerization inhibitor/macropinocytosis inhibitor, cytochalasin D 1 hr prior to compound addition and measured after 3 hrs by flow cytometry; assay type: ADME, cell-based
Outline: (§2)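 To probe endocytic routes, cells were first pre-treated with non-toxic concentrations of one of four inhibitors before compound exposure. The inhibitors were genistein (caveolae), cytochalasin D (actin/macropinocytosis), amiloride hydrochloride (caveolae/macropinocytosis) and chlorpromazine hydrochloride (clathrin).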

[13] = Ratio of IC50 of compound to IC50 of doxorubicin for cytotoxicity against human MRC5 cells assessed as reduction in cell viability incubated for 72 hrs by AlamarBlue cell viability assay; assay type: cell-based; conditions: read-out: Ratio IC50
[14] = Stability in mouse serum at 250 uM incubated for up to 4 hrs MALDI-TOF analysis; assay type: ADME, cell-free
[15] = Stability in mouse serum incubated for up to 4 hrs by LC-MS/MS analysis; assay type: ADME, cell-free
[16] = Stability in human serum at 250 uM incubated for up to 4 hrs MALDI-TOF analysis; assay type: ADME, cell-free
[17] = Drug uptake in human DaOY cells assessed as primary life time at 0.25 uM measured after 3 hrs by fluorescence live imaging microscopy analysis; assay type: ADME, cell-based
[18] = Drug uptake in human DaOY cells assessed as drug internalization at 0.25 uM pretreated with caveloae-uptake inhibitor, genistein 1 hr prior to compound addition and measured after 3 hrs by flow cytometry; assay type: ADME, cell-based; outline: as §2
[19] = Drug uptake in human DaOY cells assessed as drug internalization at 0.25 uM pretreated with caveloae/macropinocytosis inhibitor, amiloride hydrochloride 1 hr prior to compound addition and measured after 3 hrs by flow cytometry; assay type: ADME, cell-based; outline: as §2
[20] = Drug uptake in human DaOY cells assessed as drug localization in perinuclear and nuclear regions of cell at 0.25 uM measured after 15 to 30 mins by confocal microscopy; assay type: ADME, cell-based
[21] = Drug uptake in human DaOY cells assessed as drug localization in cytoplasm at 0.25 uM pretreated with actin polymerization inhibitor/macropinocytosis inhibitor, cytochalasin D 1 hr prior to compound addition and measured after 3 hrs by fluorescence live imaging microscopy analysis; assay type: ADME, cell-based
[22] = Drug uptake in human DaOY cells assessed as drug localization in nucleus at 0.25 uM measured after 3 hrs by […]; assay type: ADME, cell-based
[23] = Drug uptake in human DaOY cells assessed as drug internalization at 0.25 uM pretreated with clathrin-mediated endocytosis inhibitor, chlorpromazine hydrochloride 1 hr prior to compound addition and measured after 3 hrs by flow cytometry; assay type: ADME, cell-based; outline: as §2
[24] = Drug uptake in human DaOY cells assessed as drug localization in nucleus at 0.25 uM pretreated with actin polymerization inhibitor/macropinocytosis inhibitor, cytochalasin D 1 hr prior to compound addition and measured after 3 hrs by fluorescence live imaging microscopy analysis; assay type: ADME, cell-based
[25] = Drug uptake in human DaOY cells assessed as drug internalization at 0.1 to 1000 uM incubated for 24 hrs using C-terminal FITC-labeled compound by flow cytometry; assay type: ADME, cell-based
Outline: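 FITC-labelled peptide at differing concentrations for 24 h, then cell-associated green fluorescence intensity measured by flow cytometry. Cells given non-fluorescent peptide served as control; n = 3 independent experiments.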

[26] = Drug uptake in human DaOY cells assessed as drug internalization at 0.25 to 100 uM incubated for 24 hrs using C-terminal FITC labeled compound by confocal microscopy; assay type: ADME, cell-based
Outline: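 Medulloblastoma cells exposed 24 h to fluorescently labelled peptide at 0.25 μM, 25 μM and 100 μM, then imaged by confocal microscopy. Cell membrane stained red, nucleus blue, peptide green. Untreated cells served as control.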

Daoy [27] = test: Cytotoxicity against human DaOY cells assessed as reduction in cell viability incubated for 72 hrs; assay type: cell-based; outline: as §1
[28] = Cytotoxicity against human NHA cells assessed as reduction in cell viability incubated for 72 hrs; assay type: cell-based; outline: as §1
Daoy [29] = test: Binding affinity to human DaOY cell surface measured after 15 mins incubation using C-terminal FITC labeled compound by Live cell confocal microscopy; assay type: cell-based
[30] = Stability of the compound in water using C-terminal FITC-labeled compound; assay type: physicochemical; conditions: buffer
MRC5 [31] = test: Cytotoxicity against human MRC5 cells assessed as reduction in cell viability incubated for 72 hrs; assay type: cell-based; conditions: mrc5, 72 h; outline: as §1
[32] = Solubility of the compound in water using C-terminal FITC-labeled compound; assay type: physicochemical; conditions: buffer

Stability [1]: Stable
Drug uptake [2]: Active
Time [5]: 1.3 nanoseconds
Drug uptake [8]: Active
Drug uptake [10]: Active
Drug uptake [12]: Not Active
Stability [14]: Stable
Stability [15]: Stable
Stability [16]: Stable
Time [17]: 4.3 nanoseconds
Compound: COc1cccc2c1C(=O)c1c(O)c3c(c(O)c1C2=O)C[C@@](O)(C(=O)COC(=O)CCCC(=O)N[C@@H](Cc1ccccc1)C(=O)N[C@@H](CO)C(=O)N[C@@H](CCCNC(=N)N)C(=O)N1CCC[C@H]1C(=O)N[C@@H](C)C(=O)N[C@@H](Cc1ccccc1)C(=O)N[C@@H](CC(C)C)C(=O)O)C[C@@H]3O[C@H]1C[C@H](N)[C@H](O)[C@H](C)O1 ({Glutaryl(5-(14-O-Dox))}-FSRPAFL-OH)
selectivity ratio at 72 h [3]: > 7.4
pIC50 [4]: 6.07
pIC50 (MRC5 [6]): 4.97
pIC50 (Daoy [7]): 7.60
Ratio IC50 [9]: 430.2
Ratio IC50 [11]: 33.7
selectivity ratio at 72 h [13]: > 72

Compound: COc1cccc2c1C(=O)c1c(O)c3c(c(O)c1C2=O)C[C@@](O)(C(=O)COC(=O)CCCC(=O)N[C@H](C(=O)NCC(=O)NCC(=O)N[C@@H](CC(C)C)C(=O)N[C@@H](CO)C(=O)N[C@@H](Cc1c[nH]cn1)C(=O)N[C@@H](CCCNC(=N)N)C(=O)O)C(C)C)C[C@@H]3O[C@H]1C[C@H](N)[C@H](O)[C@H](C)O1 ({Glutaryl(5-(14-O-Dox))}-VGGLSHR-OH)
pIC50 (Daoy [7]): 6.89

Drug uptake [18]: Active
Drug uptake [2]: Active
Drug uptake [19]: Active
Drug uptake [20]: Active
Time [5]: 1.3 nanoseconds
Drug uptake [21]: Active
Drug uptake [22]: Active
Drug uptake [23]: Active
Drug uptake [24]: Active
Drug uptake [12]: Active
Time [17]: 4.3 nanoseconds
Compound: COc1cccc2c1C(=O)c1c(O)c3c(c(O)c1C2=O)C[C@@](O)(C(=O)CO)C[C@@H]3O[C@H]1C[C@H](N)[C@H](O)[C@H](C)O1 [DOXORUBICIN]
pIC50 [4]: 6.95
pIC50 (MRC5 [6]): 6.83
pIC50 (Daoy [7]): 8.06
Ratio IC50 [9]: 16.8
Ratio IC50 [11]: 12.8

Drug uptake [25]: Active
Drug uptake [26]: Active
Stability [30]: Stable
solubility [32]: Soluble
Compound: H-FSRPAFL-OH
Activity (Daoy [27]): Non-Toxic
Activity [28]: Non-Toxic
Activity (Daoy [29]): Active
Activity (MRC5 [31]): Non-Toxic
